Assay results: paper PMC4229952 (Molecular cancer therapeutics, 2014)
One block for each molecule: values may come before it. Ends that are not written are not given here. Peptide text beside a SMILES is read from it. * marks the point of attachment. Palmitoyl = CCCCCCCCCCCCCCCC(=O)*; Myristoyl = CCCCCCCCCCCCCC(=O)*

Assays:
[1] = biological target: T1, recombinant GIPC PDZ (Homo sapiens, UniProt O14908); test: Surface plasmon resonance binding to recombinant GIPC PDZ
T1 sequence (O14908 133-213 limits assumed): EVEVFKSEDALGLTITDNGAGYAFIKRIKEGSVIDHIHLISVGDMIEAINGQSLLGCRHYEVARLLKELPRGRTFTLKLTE
How it was run: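 Recombinant GIPC PDZ was amine-coupled to a CM5 chip with NHS/EDC at pH 5.5, the optimum found by pH scouting. Lipidated peptide analyte was diluted in HBS-EP from 10×Kd to 0.1×Kd. Runs used the instrument's kinetic/affinity workflow, and Kd was derived from sensorgram analysis.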

[2] = tested on: ASPC-1 cells; test: Thymidine incorporation; type: cell-based, human; conditions: for anti-proliferative activity, screening of lipidated peptides: ASPC-1 cells, [3H] thymidine incorporation, Figure 3A
How it was run: (§1)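 About 2×10⁴ cells per well in 24-well plates were cultured with peptides, including a palmitoylated scrambled-sequence control, for the indicated time. Media were RPMI-1640 with 10% FBS for ASPC-1 and DMEM with 10% FBS for MiaPaca-2. [³H]thymidine was then added for 4 h. Cells were washed in ice-cold PBS, fixed in chilled methanol and lysed in 0.1 N NaOH, and TCA-precipitable radioactivity was counted. Error bars are SD; t-test.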

[3] = tested on: MiaPaca-2 cells; test: Thymidine incorporation; type: cell-based, human; conditions: MiaPaca-2, AP1063 as control, Figure 3D
How it was run: as §1

[4] = tested on: Endoglin-GIPC interaction; test: Immunoprecipitation of endoglin-GIPC interaction; type: cell-based, human; conditions: ASPC-1 and MiaPaca-2 cell lines, Figure 3B
[5] = tested on: subcutaneous ASPC-1 tumor; test: Subcutaneous ASPC-1 tumor model, intratumoral peptide injection; type: in vivo, SCID mice; conditions: subcutaneous ASPC-1 model, compared to AP1063, Supplementary Figure S2
How it was run: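 Male SCID mice aged 6–8 weeks received 5×10⁶ ASPC-1 cells in 100 μl PBS subcutaneously in the right flank. After 9 days they were randomized (n=7 per group) to daily intratumoral peptide at 500 μg/mouse/day in PBS containing 80% DMSO for 3 weeks; comparator was a scrambled palmitoylated peptide. Tumors were fixed in 10% neutral buffered formalin for 24 h, paraffin-embedded and immunostained (DAB, hematoxylin counterstain). t-test.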

[6] = tested on: Smad-1/5 phosphorylation; test: Western blot of Smad phosphorylation and expression; type: cell-based, human; conditions: Figure 5B
How it was run: (§2)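 Whole-cell lysates were made in NP-40 buffer with protease and phosphatase inhibitors and cleared at 12,000 rpm for 10 min at 4 °C. Proteins were separated by SDS-PAGE, transferred to PVDF, immunoblotted and detected by chemiluminescence. Cells were harvested at 70–80% confluence.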

[7] = tested on: Id-1, E-cadherin expression; test: Western blot of differentiation markers; type: cell-based, human; conditions: Figure 6B
How it was run: as §2

[8] = biological target: T2, Endoglin C-terminal peptide AP1013 (N-myristoyl-PCSTSSMA) (Homo sapiens); test: SPR
T2 chain: Myristoyl-PCSTSSMA

Kd [1]: 7.1 ± 2.8 µM
Molecule: CCCCCCCCCCCCCC(=O)N1CCC[C@H]1C(=O)N[C@@H](CS)C(=O)N[C@@H](CO)C(=O)N[C@H](C(=O)N[C@@H](CO)C(=O)N[C@@H](CO)C(=O)N[C@@H](CCSC)C(=O)N[C@@H](C)C(=O)O)[C@@H](C)O [AP1013, Myristoyl-PCSTSSMA] (Myristoyl-PCSTSSMA-OH)

Molecule: Ac-PCSTSSMA [AP1030]
anti-proliferative activity, screening of lipidated peptides [2]: ineffective

Molecule: Palmitoyl-PCSTSSMA [AP1032]
inhibition of proliferation ([2]; ASPC-1, AP1063 as control, Figure 3C): inhibited proliferation
anti-proliferative activity, screening of lipidated peptides [2]: highest anti-proliferative activity
inhibition of proliferation [3]: inhibited proliferation
inhibition of endoglin-GIPC interaction [4]: effectively inhibited endoglin-GIPC interaction
microvessel density (MVD) [5]: significant decrease in MVD
necrotic area [5]: increased necrotic area
Smad-1/5 phosphorylation [6]: clearly inhibits
expressions of Smad1 and Smad 2 [6]: also inhibited
Id-1 expression ([7]; ASPC-1 and MiaPaca-2, 100 μmol/L peptide): inhibited Id-1 expression
E-cadherin expression ([7]; Western blot, 100 μmol/L peptide): did not significantly increase

Molecule: Palmitoyl-SMTSCAPS [AP1063]
inhibition of endoglin-GIPC interaction [4]: could not

Molecule: myristoyl-PCSTSS[K(εN-benzoyl)]A [AP1035]
anti-proliferative activity, screening of lipidated peptides [2]: not superior to the corresponding non-modified AP1013

Molecule: myristoyl-PCST[K(εN-benzoyl)]SMA [AP1036]
anti-proliferative activity, screening of lipidated peptides [2]: not superior to the corresponding non-modified AP1013

Kd [8]: 7.1 µM
B1: GIPC PDZ domain PDZ (protein)
chain: T1 sequence (O14908 133-213 limits assumed)
